In ChEMBL document CHEMBL2010797, “Exploring aigialomycin d and its analogues as protein kinase inhibitors for cancer targets” (ACS Med Chem Lett, 2011):

How the values were obtained:
[1] = target: Cyclin-dependent kinase 2/cyclin A (Homo sapiens) (UniProt P24941+P20248+P78396); test: Inhibition of CDK2/cyclin A using 5-FAM-GGGPATPKKAKKL-COOH as substrate at 10 uM after 1 hr by IMAP assay; format: protein-complex assay
Method in brief: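 IMAP fluorescence-polarization enzyme assay on CDK2/cyclin A, testing competition at the ATP site. Compounds tested at 10 μM, with purvalanol A at 1 μM as reference. Percent inhibition is the average ± SD of three independent experiments, or the mean of two for some compounds.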

[2] = target: MAP kinase-interacting serine/threonine-protein kinase 2 (Homo sapiens, UniProt Q9HBH9); test: Inhibition of MNK2 using 5-FAM-TATKSGSTTKNRFVV-NH2 as substrate preincubated for 1 hr prior substrate addition measured after 2 hrs by IMAP assay
Sequence of MAP kinase-interacting serine/threonine-protein kinase 2 (Q9HBH9 whole entry): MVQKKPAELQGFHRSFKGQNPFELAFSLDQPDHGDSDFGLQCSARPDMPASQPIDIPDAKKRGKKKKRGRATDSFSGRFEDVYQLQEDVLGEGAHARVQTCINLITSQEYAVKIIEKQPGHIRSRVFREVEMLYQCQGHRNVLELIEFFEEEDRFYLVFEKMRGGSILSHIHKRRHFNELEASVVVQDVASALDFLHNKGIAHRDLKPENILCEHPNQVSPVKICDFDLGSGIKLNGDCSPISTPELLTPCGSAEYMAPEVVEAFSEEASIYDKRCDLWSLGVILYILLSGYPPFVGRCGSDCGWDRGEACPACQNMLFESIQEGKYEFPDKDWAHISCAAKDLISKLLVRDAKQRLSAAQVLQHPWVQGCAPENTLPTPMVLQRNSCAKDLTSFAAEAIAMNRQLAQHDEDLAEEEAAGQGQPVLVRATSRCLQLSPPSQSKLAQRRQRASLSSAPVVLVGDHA

[3] = target: Cyclin-dependent kinase 2/cyclin A (Homo sapiens, UniProt P24941); test: Inhibition of CDK2/cyclin A using 5-FAM-GGGPATPKKAKKL-COOH as substrate after 1 hr by IMAP assay; format: protein-complex assay
Method in brief: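 IMAP fluorescence-polarization assay on CDK2/cyclin A. IC50 taken from dose–response curves, given as average ± SD of three independent experiments, or the mean of two for one compound.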

[4] = Inhibition of MAP

Structure (SMILES)	inhibition [1] [%]	IC50 [2] [µM]	IC50 [3] [µM]	INH [4] [nM]
COc1cc(O)cc2c1C(=O)O[C@@H](C)C/C=C/[C@@H](O)[C@@H](O)CC/C=C/2	17	> 10	–	–
COc1cc(O)c2c(c1)/C=C/CC[C@H](O)[C@H](O)/C=C/C[C@H](C)OC2=O	49	> 10	19	–
C[C@H]1C/C=C/CCCC/C=C/c2cc(O)cc(O)c2C(=O)O1	17	1.61	–	–
COc1cc2c(c(OC)c1)C(=O)O[C@@H](C)C/C=C/[C@@H](O)[C@@H](O)CC/C=C/2	13	> 10	–	–
C[C@@H]1C/C=C/[C@@H](O)[C@@H](O)CC/C=C/c2cc(O)cc(O)c2C(=O)O1	64	> 10	19	–
CC(C)[C@H](CO)Nc1nc(Nc2cccc(Cl)c2)c2ncn(C(C)C)c2n1	94	–	–	–
O=C1OCC/C=C/[C@@H](O)[C@@H](O)CC/C=C/c2cc(O)cc(O)c21	38	> 10	–	–
C[C@H]1C/C=C/[C@@H](O)[C@@H](O)CCC(=NO)Cc2cc(O)cc(O)c2C(=O)O1 (mixture of isomers)	19	> 10	–	–
COc1cc(O)c2c(c1)[C@H]1O[C@@H]1C[C@H](O)[C@H](O)C(=O)/C=C\C[C@H](C)OC2=O	–	–	–	17
